Data taken from PMC9674229 (Proceedings of the National Academy of Sciences of the …, 2022).

What was measured:
[1] = test system: SNI mice (mechanical allodynia); test: mechanical withdrawal threshold; assay type: in vivo, mouse; conditions: intrathecal coadministration of BIBO 3304 10.0 µg with [Leu^31, Pro^34]-NPY 10.0 µg; n = 4 to 11 mice/group
[2] = test system: SNI mice (cold allodynia); test: cold withdrawal duration; assay type: in vivo, mouse; conditions: intrathecal coadministration of BIBO 3304 10.0 µg with [Leu^31, Pro^34]-NPY 10.0 µg; n = 4 to 11 mice/group
[3] = test system: light touch-evoked pERK in ipsilateral dorsal horn neurons; test: light touch-evoked pERK immunoreactivity in dorsal horn, SNI, intrathecal agents; assay type: in vivo, mouse; conditions: intrathecal coadministration of BIBO 3304 10.0 µg with [Leu^31, Pro^34]-NPY 10.0 µg; n = 4 to 6 mice/group
[4] = test system: inhibitory DREADD hM4DGi in spinal Y1-INs; test: chemogenetic inhibition of Y1-INs: mechanical withdrawal threshold; assay type: in vivo, mouse; conditions: CNO 3 mg/kg i.p., n = 7 mice/group
How it was run: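 Adult Npy1rCre mice received intraspinal Cre-dependent AAV8-hSyn-DIO-hM4DGi (mCherry-tagged) into the left lumbar DH at L3–L4. CNO (3 mg/kg, i.p.) was given either before or after SNI. Calibrated von Frey filaments were applied to the lateral hindpaw to measure withdrawal thresholds. Statistics used two-way ANOVA with Holm-Sidak post hoc tests, and data are shown as means ± SEM.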

[5] = test system: inhibitory DREADD hM4DGi in spinal Y1-INs; test: chemogenetic inhibition of Y1-INs: cold; assay type: in vivo, mouse; conditions: CNO 3 mg/kg i.p., n = 7 mice/group
How it was run: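 Npy1rCre mice were given intraspinal AAV8-hSyn-DIO-hM4DGi into the left lumbar (L3–L4) DH, which expresses Gi-DREADD in Y1-INs. CNO 3 mg/kg i.p. was dosed pre- or post-SNI. Cold sensitivity was scored as the withdrawal response to a 10 μL acetone droplet on the lateral hindpaw. Analysis used two-way ANOVA and Holm-Sidak post hoc tests; data are means ± SEM.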

[6] = test system: inhibitory DREADD hM4DGi in spinal Y1-INs; test: chemogenetic inhibition of Y1-INs: light touch-evoked pERK; assay type: in vivo, mouse; conditions: CNO 3 mg/kg i.p., SNI mice, n = 7 mice/group
How it was run: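 Y1-INs in Npy1rCre mice were targeted by left lumbar (L3–L4) DH injection of AAV8-hSyn-DIO-hM4DGi. In SNI mice, CNO (3 mg/kg i.p.) was followed by light brushing of the lateral hindpaw. Ipsilateral lumbar DH sections were then immunostained for pERK and quantified in the superficial laminae. Groups were compared by unpaired two-tailed Student's t test; data are means ± SEM.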

[7] = test system: inhibitory DREADD hM4DGi in spinal Y1-INs; test: chemogenetic inhibition of Y1-INs: conditioned place preference; assay type: in vivo, mouse; conditions: CNO 3 mg/kg i.p., SNI mice, n = 10 to 11 mice/group
How it was run: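 SNI Npy1rCre mice carried either intraspinal (left lumbar DH) Cre-dependent hM4DGi or control mCherry virus. After conditioning with CNO (3 mg/kg i.p.) paired to one chamber, time spent in the CNO-paired chamber was recorded. Groups were compared with an unpaired two-tailed Student's t test; data are means ± SEM.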

[8] = test system: excitatory DREADD hM3DGq in spinal Y1-INs; test: chemogenetic activation of Y1-INs: spontaneous nocifensive behavior; assay type: in vivo, mouse; conditions: CNO 3 mg/kg i.p., n = 3 to 5 mice/group
How it was run: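 Cre-dependent AAV8-hSyn-DIO-hM3DGq-mCitrine or mCherry control virus was injected into the left lumbar dorsal horn of uninjured Npy1rCre mice. CNO (3 mg/kg, i.p.) or saline was given, then behaviour was videotaped. Scored: nocifensive acts (lifting, flapping, shaking, licking, guarding) and itch-like acts (biting, scratching), each directed to the ipsilateral or contralateral hind limb. Three-way RM ANOVA, Holm-Sidak post hoc.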

[9] = test system: excitatory DREADD hM3DGq in spinal Y1-INs; test: chemogenetic activation of Y1-INs: mechanical; assay type: in vivo, mouse; conditions: CNO 3 mg/kg, uninjured mice, n = 8 mice/group
How it was run: (§1)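 Npy1rCre mice were given an intraspinal injection of Cre-dependent AAV8-hSyn-DIO-hM3DGq-mCitrine into the left lumbar dorsal horn; controls received mCherry virus. Mice were uninjured. CNO 3 mg/kg was given i.p. before testing. Assays: von Frey filaments to the lateral hindpaw (mechanical); a 10 μL acetone droplet to the lateral hindpaw, scoring withdrawal (cold); 52.5 C hotplate (heat). Holm-Sidak post hoc tests.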

[10] = test system: excitatory DREADD hM3DGq in spinal Y1-INs; test: chemogenetic activation of Y1-INs: cold; assay type: in vivo, mouse; conditions: CNO 3 mg/kg, uninjured mice, n = 8 mice/group
How it was run: as §1

[11] = test system: excitatory DREADD hM3DGq in spinal Y1-INs; test: chemogenetic activation of Y1-INs: heat; assay type: in vivo, mouse; conditions: CNO 3 mg/kg, uninjured mice, n = 8 mice/group
How it was run: as §1

[12] = test system: excitatory DREADD hM3DGq in spinal Y1-INs; test: chemogenetic activation of Y1-INs: conditioned place aversion; assay type: in vivo, mouse; conditions: CNO 3 mg/kg i.p., uninjured mice, n = 10 to 11 mice/group
[13] = test system: excitatory DREADD hM3DGq in spinal Y1-INs; test: chemogenetic activation of Y1-INs: open field testing; assay type: in vivo, mouse; conditions: CNO 3 mg/kg, 60 min, n = 6 mice/group
How it was run: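 Uninjured Npy1rCre mice carried left lumbar dorsal-horn Cre-dependent hM3DGq or mCherry virus. Immediately after CNO (3 mg/kg, i.p.), mice were placed in a novel open field for 60 min. […] Averaged activity shown as heat maps. Student's unpaired two-tailed t test.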

[14] = test system: DREADD; conditions: CNO 3 mg/kg; cited from earlier work
[15] = test system: spinal cord transient firing neurons; conditions: cited from earlier work
[16] = test system: Y1 receptors; conditions: intrathecal; rodent models of chronic pain; cited from earlier work

NC(=O)NCc1ccc(CNC(=O)[C@@H](CCCN=C(N)N)NC(=O)C(c2ccccc2)c2ccccc2)cc1 [BIBO 3304]
effect on Y1 agonist-induced mechanical anti-allodynia [1]: abolishes
effect on Y1 agonist-induced cold anti-allodynia [2]: abolishes
effect on Y1 agonist-induced reduction of light touch-evoked pERK [3]: this effect is abolished with coadministration of the Y1 antagonist

C[N+]1([O-])CCN(C2=Nc3cc(Cl)ccc3Nc3ccccc32)CC1 [CNO, clozapine N-oxide]
SNI-induced mechanical hypersensitivity ([4]; post-SNI): abolished both mechanical and cold hypersensitivity
mechanical withdrawal thresholds before SNI ([4]; pre-SNI): does not alter mechanical or cold withdrawal thresholds before SNI
SNI-induced cold hypersensitivity ([5]; post-SNI): abolished both mechanical and cold hypersensitivity
cold withdrawal thresholds before SNI ([5]; pre-SNI): does not alter mechanical or cold withdrawal thresholds before SNI
light touch-evoked pERK in the superficial DH [6]: reduced light-touch evoked pERK in the superficial DH
conditioned place preference (time in CNO-paired chamber) ([7]; control virus (mCherry)): but not control virus (mCherry) spent more time in the CNO-paired chamber
conditioned place preference (time in CNO-paired chamber) ([7]; hM4DGi): spent more time in the CNO-paired chamber
spontaneous nocifensive behaviors ([8]; control (mCherry) virus): but not control (mCherry) virus
itch-like (biting or scratching) behaviors ([8]; hM3DGq, uninjured mice): but not itch-like (biting or scratching) behaviors
spontaneous nocifensive behaviors, contralateral hind limb ([8]; hM3DGq, uninjured mice): but not contralateral, hind limb
mechanical (vF) hypersensitivity [9]: hypersensitivity
cold (acetone droplet withdrawal) hypersensitivity [10]: hypersensitivity
heat (52.5 C hotplate) hypersensitivity [11]: hypersensitivity
conditioned place aversion [12]: produced a robust CPA
grooming-like behaviors (stereotypic episode activity count) [13]: increased grooming-like (stereotypic episode activity count) behaviors
movement in open field [13]: continuous movement
rest in open field [13]: lack of rest
time to alter DREADD-dependent neuronal activity [14]: ≤ 15 min

NCC1(CC(=O)O)CCCCC1 [gabapentin]
frequency and amplitude of sEPSCs [15]: reducing both the frequency and amplitude of sEPSCs

neuropeptide Y [NPY]
behavioral and spinal molecular signs of hyperalgesia [16]: reduces the behavioral and spinal molecular signs of hyperalgesia
